Data published in paper PMC11040708 (JACS Au, 2024).
pKd: −log10 of the molar value.

Target: N-HSP90α WT (Homo sapiens, UniProt P07900)
Assay: SPR kinetics, two-state reaction model, amine-coupled protein
Type: binding
In short: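 Protein was pre-incubated with a 100-fold excess of a reference ATP-site inhibitor, diluted to 20 μg/mL in acetate pH 4.50, and amine-coupled to a CM5 chip (~4000 RU). Compounds came from 10 mM DMSO stock as 2-fold series in HEPES/Tween 20 buffer at 30 μL/min, with 120 s contact and 200–600 s dissociation. Solvent-corrected, double-referenced data were fitted with mass transport.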

Structure (SMILES): O=c1cc(-c2ccc(O)c(O)c2)oc2cc(O[C@@H]3O[C@H](CO)[C@@H](O)[C@H](O)[C@H]3O)cc(O)c12 [compound 5]
- pKd: 5.22
